pIC50, pKi: −log10 of the molar value.
What was measured:
[1] = biological target: Adenylate kinase 2, mitochondrial (Rattus norvegicus, UniProt P29410); assay: Competitive inhibition of Sprague-Dawley rat liver adenylate kinase 2 by Lineweaver-Burk plot analysis
Outline: (§1)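 Inhibition constants from the coupled NADH assay (A340, 23 °C, 0.25 mM AMP, pH 7.6). Two inhibitor levels were each run against five or more ATP levels: 0.1-0.8 mM for AK II/III, 0.15-1.1 mM for muscle AK. Ki applies to ATP-competitive inhibition and I50 to noncompetitive inhibition.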

[2] = biological target: GTP:AMP phosphotransferase AK3, mitochondrial (Rattus norvegicus, UniProt P29411); assay: Competitive inhibition of Sprague-Dawley rat liver adenylate kinase 3 by Lineweaver-Burk plot analysis; outline: as §1
[3] = Noncompetitive inhibition of Escherichia coli adenylate kinase by Lineweaver-Burk plot analysis; conditions: read-out: I50
Outline: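 E. coli B AK partially purified by ammonium sulfate fractionation and DEAE-cellulose chromatography; the single AK-active protein had pI 4.9. ATP KM was 0.06 mM with AMP at 0.13–0.29 mM in the coupled NADH assay (A340, 23 °C, pH 7.6 Tris).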

[4] = biological target: T1, Adenylate kinase isoenzyme 1 (Rattus norvegicus, UniProt P39069); assay: Noncompetitive inhibition of Sprague-Dawley rat muscle adenylate kinase by Lineweaver-Burk plot analysis; conditions: read-out: I50
T1 sequence (P39069 whole entry): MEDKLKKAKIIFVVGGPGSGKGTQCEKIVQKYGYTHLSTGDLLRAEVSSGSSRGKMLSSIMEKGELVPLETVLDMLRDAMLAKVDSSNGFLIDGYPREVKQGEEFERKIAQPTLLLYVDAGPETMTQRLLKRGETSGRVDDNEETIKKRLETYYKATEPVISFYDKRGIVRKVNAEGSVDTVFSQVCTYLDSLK
Outline: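 Enzyme source: rat skeletal muscle homogenized in KHPO4/glucose/EDTA/dithioerythritol/glycerol buffer and spun 1 h at 90000g, 2 °C. Electrofocused at pH 6-8; the AK zone (pI 6.4) was dialyzed as for the liver isozymes and held at 4 °C.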

Chain of GTP:AMP phosphotransferase AK3, mitochondrial (P29411 whole entry): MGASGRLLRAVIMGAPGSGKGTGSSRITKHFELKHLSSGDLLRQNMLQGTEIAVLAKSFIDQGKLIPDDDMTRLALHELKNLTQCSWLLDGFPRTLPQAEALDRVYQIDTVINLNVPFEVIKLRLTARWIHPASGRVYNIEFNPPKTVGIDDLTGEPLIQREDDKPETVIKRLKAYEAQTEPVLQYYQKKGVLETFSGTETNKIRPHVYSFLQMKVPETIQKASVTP

Row | SMILES | pKi [1] | pKi [2] | pIC50 [3] | pIC50 [4]
1 | Nc1ncnc2c1nc(SCCO)n2[C@@H]1O[C@H](COP(=O)(O)OP(=O)(O)OP(=O)(O)O)[C@@H](O)[C@H]1O | 3.60 | 3.66 | – | –
2 | CC(=O)NCCCCCCNc1ncnc2c1ncn2[C@@H]1O[C@H](COP(=O)(O)OP(=O)(O)OP(=O)(O)O)[C@@H](O)[C@H]1O | – | 2.32 | – | 1.89
3 | Nc1ncnc2c1nc(SCCCCO)n2[C@@H]1O[C@H](COP(=O)(O)OP(=O)(O)OP(=O)(O)O)[C@@H](O)[C@H]1O | 3.84 | 3.89 | – | –
4 | Nc1ncnc2c1nc(Sc1ccccc1)n2[C@@H]1O[C@H](COP(=O)(O)OP(=O)(O)OP(=O)(O)O)[C@@H](O)[C@H]1O | 3.49 | – | – | –
5 | O=C(CI)NCCCCCNc1ncnc2c1ncn2[C@@H]1O[C@H](COP(=O)(O)OP(=O)(O)OP(=O)(O)O)[C@@H](O)[C@H]1O | – | – | 2.32 | –
6 | CSc1nc2c(N)ncnc2n1[C@@H]1O[C@H](COP(=O)(O)OP(=O)(O)OP(=O)(O)O)[C@@H](O)[C@H]1O | 3.49 | 3.44 | – | 2.23

Further lines, results first:

Row | pKi [1] | pKi [2] | pIC50 [3] | pIC50 [4] | SMILES
7 | 4.10 | 4.30 | 2.23 | – | CCSc1nc2c(N)ncnc2n1[C@@H]1O[C@H](COP(=O)(O)OP(=O)(O)OP(=O)(O)O)[C@@H](O)[C@H]1O
8 | 4.26 | 4.19 | 2.33 | 2.21 | CCCSc1nc2c(N)ncnc2n1[C@@H]1O[C@H](COP(=O)(O)OP(=O)(O)OP(=O)(O)O)[C@@H](O)[C@H]1O
9 | 4.10 | 4.22 | – | – | CCCCCSc1nc2c(N)ncnc2n1[C@@H]1O[C@H](COP(=O)(O)OP(=O)(O)OP(=O)(O)O)[C@@H](O)[C@H]1O
10 | 4.12 | 4.22 | – | 2.21 | CCCCSc1nc2c(N)ncnc2n1[C@@H]1O[C@H](COP(=O)(O)OP(=O)(O)OP(=O)(O)O)[C@@H](O)[C@H]1O

Source: ChEMBL document CHEMBL3244193, “Design of species- or isozyme-specific enzyme inhibitors. 3. Species and isozymic differences between mammalian and bacterial adenylate kinases in substituent tolerance in an enzyme-substrate complex” (J Med Chem, 1979)
